Measurements as given in ChEMBL document CHEMBL5724801, “EUbOPEN Chemogenomics Library - Multiplex” (2024).
Where “and” joins values, the source holds several entries; their conditions need not be identical. Equal values may be shown once.

Columns and labels:
Format in all cases: toxicity, cell-based
HEK-293T = test: Multiplex assay against HEK293T; details: human, 10 µM, compound concentration 10 uM
In short: (§1)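 Phenotypes for tubulin, mitochondrial mass and membrane permeability are expressed as per cents of healthy-nucleus cells. Cells were stained live at seeding with Hoechst33342, BioTracker Green Microtubule Cytoskeleton Dye, MitoTracker Red and Annexin V Alexa Fluor 680, then imaged after compound addition on a CQ1 microscope at 37°C and 5% CO2. Machine-learning gating in CellPathfinder separated Hoechst high-intensity objects from normal cells, divided normal cells by nuclear state (healthy, pyknosed, fragmented) and divided pyknosed cells into mitotic or apoptotic.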

U2OS = test: Multiplex assay against U2OS; details: human, 10 µM, compound concentration 10 uM; in short: as §1
Fibroblast = test: Multiplex assay against human fibroblast; details: 10 µM, compound concentration 10 uM; in short: as §1

CC(=O)O[C@H]1C(=O)[C@@]2(C)[C@H]([C@H](OC(=O)c3ccccc3)[C@]3(O)C[C@H](OC(=O)[C@H](O)[C@@H](NC(=O)c4ccccc4)c4ccccc4)C(C)=C1C3(C)C)[C@]1(OC(C)=O)CO[C@@H]1C[C@@H]2O [PACLITAXEL]
Population Apoptotic (%) (HEK-293T; 12 h): 41% and 56%
Population Fragmented Nuclei (%) (HEK-293T; 12 h): 7% and 5%
Population Healthy Nuclei (%) (HEK-293T; 12 h): 74% and 64%
Population Hoechst High Intensity Objects (%) (HEK-293T; 12 h): 16% and 14%
Population Membrane Permeable-Phenotype (%) (HEK-293T; 12 h): 0%
Population Mitochondria Different-Phenotype (%) (HEK-293T; 12 h): 79% and 84%
Population Mitotic Cells (%) (HEK-293T; 12 h): 58% and 43%
Population Normal (%) (HEK-293T; 12 h): 83% and 85%
Population Pyknosed Nuclei (%) (HEK-293T; 12 h): 17% and 29%
Population Tubulin-Different-Phenotype (%) (HEK-293T; 12 h): 11% and 16%
Population Apoptotic (%) (HEK-293T; 24 h): 35% and 47%
Population Fragmented Nuclei (%) (HEK-293T; 24 h): 10% and 8%
Population Healthy Nuclei (%) (HEK-293T; 24 h): 70% and 73%
Population Hoechst High Intensity Objects (%) (HEK-293T; 24 h): 16% and 15%
Population Membrane Permeable-Phenotype (%) (HEK-293T; 24 h): 0%
Population Mitochondria Different-Phenotype (%) (HEK-293T; 24 h): 72% and 82%
Population Mitotic Cells (%) (HEK-293T; 24 h): 64% and 52%
Population Normal (%) (HEK-293T; 24 h): 83% and 84%
Population Pyknosed Nuclei (%) (HEK-293T; 24 h): 18% and 17%
Population Tubulin-Different-Phenotype (%) (HEK-293T; 24 h): 8% and 16%
Population Apoptotic (%) (HEK-293T; 48 h): 29% and 69%
Population Fragmented Nuclei (%) (HEK-293T; 48 h): 15% and 10%
Population Healthy Nuclei (%) (HEK-293T; 48 h): 68% and 70%
Population Hoechst High Intensity Objects (%) (HEK-293T; 48 h): 11%
Population Membrane Permeable-Phenotype (%) (HEK-293T; 48 h): 0%
Population Mitochondria Different-Phenotype (%) (HEK-293T; 48 h): 64% and 70%
Population Mitotic Cells (%) (HEK-293T; 48 h): 70% and 30%
Population Normal (%) (HEK-293T; 48 h): 88%
Population Pyknosed Nuclei (%) (HEK-293T; 48 h): 15% and 19%
Population Tubulin-Different-Phenotype (%) (HEK-293T; 48 h): 2% and 11%
Population Apoptotic (%) (U2OS; 12 h): 64% and 71%
Population Fragmented Nuclei (%) (U2OS; 12 h): 28% and 16%
Population Healthy Nuclei (%) (U2OS; 12 h): 46% and 60%
Population Hoechst High Intensity Objects (%) (U2OS; 12 h): 8% and 3%
Population Membrane Permeable-Phenotype (%) (U2OS; 12 h): 23% and 10%
Population Mitochondria Different-Phenotype (%) (U2OS; 12 h): 25% and 30%
Population Mitotic Cells (%) (U2OS; 12 h): 35% and 28%
Population Normal (%) (U2OS; 12 h): 91% and 96%
Population Pyknosed Nuclei (%) (U2OS; 12 h): 24% and 23%
Population Tubulin-Different-Phenotype (%) (U2OS; 12 h): 16% and 14%
Total Cell Count (U2OS; 12 h): 200 and 94
Population Apoptotic (%) (U2OS; 24 h): 69% and 58%
Population Fragmented Nuclei (%) (U2OS; 24 h): 33% and 25%
Population Healthy Nuclei (%) (U2OS; 24 h): 36% and 48%
Population Hoechst High Intensity Objects (%) (U2OS; 24 h): 4%
Population Membrane Permeable-Phenotype (%) (U2OS; 24 h): 21% and 15%
Population Mitochondria Different-Phenotype (%) (U2OS; 24 h): 44% and 34%
Population Mitotic Cells (%) (U2OS; 24 h): 30% and 41%
Population Normal (%) (U2OS; 24 h): 95%
Population Pyknosed Nuclei (%) (U2OS; 24 h): 29% and 26%
Population Tubulin-Different-Phenotype (%) (U2OS; 24 h): 13% and 18%
Total Cell Count (U2OS; 24 h): 198 and 95
Population Apoptotic (%) (U2OS; 48 h): 76% and 70%
Population Fragmented Nuclei (%) (U2OS; 48 h): 35% and 27%
Population Healthy Nuclei (%) (U2OS; 48 h): 30% and 31%
Population Hoechst High Intensity Objects (%) (U2OS; 48 h): 12% and 8%
Population Membrane Permeable-Phenotype (%) (U2OS; 48 h): 27% and 14%
Population Mitochondria Different-Phenotype (%) (U2OS; 48 h): 29% and 50%
Population Mitotic Cells (%) (U2OS; 48 h): 23% and 29%
Population Normal (%) (U2OS; 48 h): 87% and 91%
Population Pyknosed Nuclei (%) (U2OS; 48 h): 33% and 41%
Population Tubulin-Different-Phenotype (%) (U2OS; 48 h): 16% and 25%
Total Cell Count (U2OS; 48 h): 203 and 98
Population Apoptotic (%) (Fibroblast; 12 h): 65% and 39%
Population Fragmented Nuclei (%) (Fibroblast; 12 h): 19% and 34%
Population Healthy Nuclei (%) (Fibroblast; 12 h): 63% and 39%
Population Hoechst High Intensity Objects (%) (Fibroblast; 12 h): 5% and 1%
Population Membrane Permeable-Phenotype (%) (Fibroblast; 12 h): 0% and 6%
Population Mitochondria Different-Phenotype (%) (Fibroblast; 12 h): 10% and 13%
Population Mitotic Cells (%) (Fibroblast; 12 h): 34% and 60%
Population Normal (%) (Fibroblast; 12 h): 94% and 98%
Population Pyknosed Nuclei (%) (Fibroblast; 12 h): 16% and 25%
Population Tubulin-Different-Phenotype (%) (Fibroblast; 12 h): 17% and 44%
Total Cell Count (Fibroblast; 12 h): 167 and 111
Population Apoptotic (%) (Fibroblast; 24 h): 70% and 30%
Population Fragmented Nuclei (%) (Fibroblast; 24 h): 19% and 36%
Population Healthy Nuclei (%) (Fibroblast; 24 h): 63% and 45%
Population Hoechst High Intensity Objects (%) (Fibroblast; 24 h): 1% and 2%
Population Membrane Permeable-Phenotype (%) (Fibroblast; 24 h): 0% and 6%
Population Mitochondria Different-Phenotype (%) (Fibroblast; 24 h): 9% and 10%
Population Mitotic Cells (%) (Fibroblast; 24 h): 29% and 70%
Population Normal (%) (Fibroblast; 24 h): 98% and 97%
Population Pyknosed Nuclei (%) (Fibroblast; 24 h): 16% and 18%
Total Cell Count (Fibroblast; 24 h): 164 and 114
Population Apoptotic (%) (Fibroblast; 48 h): 76% and 54%
Population Fragmented Nuclei (%) (Fibroblast; 48 h): 31% and 48%
Population Healthy Nuclei (%) (Fibroblast; 48 h): 50% and 42%
Population Hoechst High Intensity Objects (%) (Fibroblast; 48 h): 4% and 0%
Population Membrane Permeable-Phenotype (%) (Fibroblast; 48 h): 0% and 3%
Population Mitochondria Different-Phenotype (%) (Fibroblast; 48 h): 16% and 9%
Population Mitotic Cells (%) (Fibroblast; 48 h): 23% and 45%
Population Normal (%) (Fibroblast; 48 h): 95% and 100%
Population Pyknosed Nuclei (%) (Fibroblast; 48 h): 17% and 8%
Population Tubulin-Different-Phenotype (%) (Fibroblast; 48 h): 20% and 40%
Total Cell Count (Fibroblast; 48 h): 177 and 129
